Measurements as given in the M2OR odorant receptor database.
Positions count from the first letter of the chain named.

Key:
Conditions in all cases: stereoisomer not certain
OR4N2 = system: T1, OR4N2
T1 sequence (whole entry): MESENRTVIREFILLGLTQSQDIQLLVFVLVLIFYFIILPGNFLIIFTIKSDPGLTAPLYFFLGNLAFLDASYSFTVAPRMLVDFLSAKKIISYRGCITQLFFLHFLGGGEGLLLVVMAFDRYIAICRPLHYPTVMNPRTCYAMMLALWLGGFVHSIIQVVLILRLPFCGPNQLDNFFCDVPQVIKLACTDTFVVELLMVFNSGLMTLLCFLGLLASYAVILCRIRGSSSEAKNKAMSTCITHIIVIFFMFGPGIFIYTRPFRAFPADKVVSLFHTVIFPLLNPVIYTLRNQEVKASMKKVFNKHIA
Outline: (§1)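 Each entry records the cell line, G-protein, co-transfected protein and tags used. Methods varied with the source, often transient luciferase assays in mammalian cell lines. A receptor–molecule pair is called responsive (active) if the original authors judged its signal statistically different from baseline and non-responsive (inactive) otherwise.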

OR4N4 (Homo sapiens) = target: T2, OR4N4 (Homo sapiens) (UniProt Q8N0Y3)
T2 sequence (whole entry): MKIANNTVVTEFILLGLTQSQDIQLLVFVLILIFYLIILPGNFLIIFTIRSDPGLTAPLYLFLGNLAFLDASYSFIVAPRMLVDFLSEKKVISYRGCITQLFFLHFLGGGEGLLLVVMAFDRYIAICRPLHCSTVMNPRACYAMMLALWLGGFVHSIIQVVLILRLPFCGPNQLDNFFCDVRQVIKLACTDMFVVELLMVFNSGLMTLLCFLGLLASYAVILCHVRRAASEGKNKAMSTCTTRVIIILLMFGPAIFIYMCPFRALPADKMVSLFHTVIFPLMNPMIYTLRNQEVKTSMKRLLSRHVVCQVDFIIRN
Outline: as §1

OR4N5 (Homo sapiens) = target: T3, OR4N5 (Homo sapiens) (UniProt Q8IXE1)
T3 sequence (whole entry): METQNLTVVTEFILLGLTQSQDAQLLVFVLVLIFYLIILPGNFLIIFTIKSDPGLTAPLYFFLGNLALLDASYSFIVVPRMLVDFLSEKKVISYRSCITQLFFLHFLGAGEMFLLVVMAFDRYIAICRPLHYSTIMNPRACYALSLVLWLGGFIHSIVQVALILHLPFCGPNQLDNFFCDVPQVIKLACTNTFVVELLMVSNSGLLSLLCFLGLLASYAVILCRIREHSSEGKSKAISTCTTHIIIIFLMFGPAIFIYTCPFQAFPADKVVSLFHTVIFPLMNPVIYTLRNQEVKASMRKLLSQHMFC
Outline: as §1

OR4P4 (Homo sapiens) = target: T4, OR4P4 (Homo sapiens) (UniProt Q8NGL7)
T4 sequence (whole entry): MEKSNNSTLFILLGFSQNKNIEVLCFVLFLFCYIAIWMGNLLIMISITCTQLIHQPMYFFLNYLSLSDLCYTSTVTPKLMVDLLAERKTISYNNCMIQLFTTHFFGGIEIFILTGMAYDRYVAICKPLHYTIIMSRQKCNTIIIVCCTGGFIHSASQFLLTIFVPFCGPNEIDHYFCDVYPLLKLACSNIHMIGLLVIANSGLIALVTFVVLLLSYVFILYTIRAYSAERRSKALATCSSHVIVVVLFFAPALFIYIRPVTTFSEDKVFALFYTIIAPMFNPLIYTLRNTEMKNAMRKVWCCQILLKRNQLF
Outline: as §1

OR4Q3 (Homo sapiens) = target: T5, OR4Q3 (Homo sapiens) (UniProt Q8NH05)
T5 sequence (whole entry): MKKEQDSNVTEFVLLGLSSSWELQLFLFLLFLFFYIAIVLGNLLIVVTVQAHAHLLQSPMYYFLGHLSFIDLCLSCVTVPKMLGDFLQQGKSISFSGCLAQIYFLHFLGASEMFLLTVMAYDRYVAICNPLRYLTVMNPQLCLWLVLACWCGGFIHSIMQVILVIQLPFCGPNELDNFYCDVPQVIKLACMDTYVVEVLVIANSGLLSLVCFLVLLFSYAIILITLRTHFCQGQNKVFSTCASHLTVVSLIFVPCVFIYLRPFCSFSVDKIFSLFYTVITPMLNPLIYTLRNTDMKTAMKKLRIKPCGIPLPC
Outline: as §1

OR4Q3 T135A = system: T6, OR4Q3 T135A
T6 sequence (whole entry): T5 sequence (whole entry) with T135A
Outline: as §1

OR4S1 (Homo sapiens) = target: T7, OR4S1 (Homo sapiens) (UniProt Q8NGB4)
T7 sequence (whole entry): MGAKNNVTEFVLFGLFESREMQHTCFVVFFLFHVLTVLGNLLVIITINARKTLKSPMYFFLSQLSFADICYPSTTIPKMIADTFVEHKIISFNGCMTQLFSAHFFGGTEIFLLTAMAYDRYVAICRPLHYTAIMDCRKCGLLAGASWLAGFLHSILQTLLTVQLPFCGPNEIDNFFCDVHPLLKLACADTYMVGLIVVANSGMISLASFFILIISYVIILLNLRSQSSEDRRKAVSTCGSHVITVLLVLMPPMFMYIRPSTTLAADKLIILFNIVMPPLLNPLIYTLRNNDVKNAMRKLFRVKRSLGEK
Outline: as §1

OR4S2 (Homo sapiens) = target: T8, OR4S2 (Homo sapiens) (UniProt Q8NH73)
T8 sequence (whole entry): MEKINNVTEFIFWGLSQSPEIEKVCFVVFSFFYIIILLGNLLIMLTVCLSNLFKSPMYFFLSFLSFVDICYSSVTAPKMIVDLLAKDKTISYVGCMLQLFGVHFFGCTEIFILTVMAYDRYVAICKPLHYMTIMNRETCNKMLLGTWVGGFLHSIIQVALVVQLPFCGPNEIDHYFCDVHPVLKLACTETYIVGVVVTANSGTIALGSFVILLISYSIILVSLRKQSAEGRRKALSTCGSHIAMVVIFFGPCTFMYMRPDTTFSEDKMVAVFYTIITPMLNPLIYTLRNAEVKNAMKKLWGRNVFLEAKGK
Outline: as §1

OR4X1 (Homo sapiens) = target: T9, OR4X1 (Homo sapiens) (UniProt Q8NH49)
T9 sequence (whole entry): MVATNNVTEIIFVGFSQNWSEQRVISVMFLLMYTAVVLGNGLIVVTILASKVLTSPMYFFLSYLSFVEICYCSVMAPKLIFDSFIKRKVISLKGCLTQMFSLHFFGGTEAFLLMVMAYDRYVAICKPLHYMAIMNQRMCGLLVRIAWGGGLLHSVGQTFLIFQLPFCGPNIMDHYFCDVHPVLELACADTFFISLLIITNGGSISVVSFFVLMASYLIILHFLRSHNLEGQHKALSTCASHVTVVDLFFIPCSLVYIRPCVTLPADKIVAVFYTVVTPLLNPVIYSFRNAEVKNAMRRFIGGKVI
Outline: as §1

OR4X2 (Homo sapiens) = target: T10, OR4X2 (Homo sapiens) (UniProt Q8NGF9)
T10 sequence (whole entry): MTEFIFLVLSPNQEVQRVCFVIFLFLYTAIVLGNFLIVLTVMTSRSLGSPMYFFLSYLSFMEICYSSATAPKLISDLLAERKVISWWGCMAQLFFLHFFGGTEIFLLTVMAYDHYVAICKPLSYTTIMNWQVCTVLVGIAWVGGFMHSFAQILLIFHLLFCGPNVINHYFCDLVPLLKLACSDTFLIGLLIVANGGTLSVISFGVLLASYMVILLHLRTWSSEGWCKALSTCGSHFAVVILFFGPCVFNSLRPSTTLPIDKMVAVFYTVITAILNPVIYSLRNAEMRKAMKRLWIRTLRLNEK
Outline: as §1

OR51A2 (Homo sapiens) = target: T11, OR51A2 (Homo sapiens) (UniProt Q8NGJ7)
T11 sequence (whole entry): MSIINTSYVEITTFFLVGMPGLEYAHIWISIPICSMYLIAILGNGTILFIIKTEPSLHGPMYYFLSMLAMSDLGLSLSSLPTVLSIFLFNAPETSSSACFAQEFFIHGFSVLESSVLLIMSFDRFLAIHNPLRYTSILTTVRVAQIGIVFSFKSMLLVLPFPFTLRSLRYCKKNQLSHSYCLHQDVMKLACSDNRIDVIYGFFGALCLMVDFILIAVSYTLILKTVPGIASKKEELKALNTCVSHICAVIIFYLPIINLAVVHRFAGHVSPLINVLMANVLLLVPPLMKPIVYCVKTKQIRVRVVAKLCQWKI
Outline: as §1

OR51A4 (Homo sapiens) = target: T12, OR51A4 (Homo sapiens) (UniProt Q8NGJ6)
T12 sequence (whole entry): T11 sequence (whole entry) with G59E, T94I, S97N, S167N, P227L, E235Q, G267R, M288T, K289N, W311R
Outline: as §1

OR51A7 (Homo sapiens) = target: T13, OR51A7 (Homo sapiens) (UniProt Q8NH64)
T13 sequence (whole entry): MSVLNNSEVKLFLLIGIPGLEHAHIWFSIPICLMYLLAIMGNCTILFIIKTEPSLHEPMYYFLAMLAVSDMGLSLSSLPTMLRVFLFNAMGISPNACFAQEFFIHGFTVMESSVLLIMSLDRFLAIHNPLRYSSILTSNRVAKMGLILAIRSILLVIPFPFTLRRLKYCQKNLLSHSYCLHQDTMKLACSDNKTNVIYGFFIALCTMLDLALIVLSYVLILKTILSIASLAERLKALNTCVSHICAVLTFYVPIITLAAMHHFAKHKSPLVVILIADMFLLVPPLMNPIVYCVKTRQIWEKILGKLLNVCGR
Outline: as §1

OR51B2 (Homo sapiens) = target: T14, OR51B2 (Homo sapiens) (UniProt Q9Y5P1)
T14 sequence (whole entry): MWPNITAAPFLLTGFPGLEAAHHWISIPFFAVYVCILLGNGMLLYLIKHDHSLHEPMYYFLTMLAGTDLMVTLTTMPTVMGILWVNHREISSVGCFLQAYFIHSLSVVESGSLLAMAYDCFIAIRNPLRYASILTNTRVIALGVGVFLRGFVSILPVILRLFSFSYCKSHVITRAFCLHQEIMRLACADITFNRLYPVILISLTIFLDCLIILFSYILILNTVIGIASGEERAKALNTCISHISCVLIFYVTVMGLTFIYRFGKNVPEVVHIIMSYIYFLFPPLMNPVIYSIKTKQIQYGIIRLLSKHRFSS
Outline: as §1

OR51B4 (Homo sapiens) = target: T15, OR51B4 (Homo sapiens) (UniProt Q9Y5P0)
T15 sequence (whole entry): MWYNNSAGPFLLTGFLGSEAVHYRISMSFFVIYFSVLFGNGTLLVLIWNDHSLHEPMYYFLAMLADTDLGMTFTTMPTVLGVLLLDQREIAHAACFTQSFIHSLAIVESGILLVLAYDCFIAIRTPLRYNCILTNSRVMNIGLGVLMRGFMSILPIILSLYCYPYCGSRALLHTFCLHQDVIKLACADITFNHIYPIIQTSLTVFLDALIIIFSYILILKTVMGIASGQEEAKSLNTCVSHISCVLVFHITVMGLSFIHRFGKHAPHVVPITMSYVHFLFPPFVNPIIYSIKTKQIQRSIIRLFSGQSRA
Outline: as §1

OR51B5 (Homo sapiens) = target: T16, OR51B5 (Homo sapiens) (UniProt Q9H339)
T16 sequence (whole entry): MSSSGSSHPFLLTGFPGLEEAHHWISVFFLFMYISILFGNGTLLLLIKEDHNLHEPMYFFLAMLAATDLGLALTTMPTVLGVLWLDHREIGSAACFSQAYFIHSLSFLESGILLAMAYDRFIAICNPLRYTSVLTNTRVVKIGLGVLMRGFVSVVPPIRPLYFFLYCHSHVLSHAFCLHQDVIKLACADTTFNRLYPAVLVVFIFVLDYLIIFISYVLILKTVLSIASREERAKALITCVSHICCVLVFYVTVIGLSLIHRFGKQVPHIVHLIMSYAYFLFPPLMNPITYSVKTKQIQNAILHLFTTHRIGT
Outline: as §1

OR51B6 (Homo sapiens) = target: T17, OR51B6 (Homo sapiens) (UniProt Q9H340)
T17 sequence (whole entry): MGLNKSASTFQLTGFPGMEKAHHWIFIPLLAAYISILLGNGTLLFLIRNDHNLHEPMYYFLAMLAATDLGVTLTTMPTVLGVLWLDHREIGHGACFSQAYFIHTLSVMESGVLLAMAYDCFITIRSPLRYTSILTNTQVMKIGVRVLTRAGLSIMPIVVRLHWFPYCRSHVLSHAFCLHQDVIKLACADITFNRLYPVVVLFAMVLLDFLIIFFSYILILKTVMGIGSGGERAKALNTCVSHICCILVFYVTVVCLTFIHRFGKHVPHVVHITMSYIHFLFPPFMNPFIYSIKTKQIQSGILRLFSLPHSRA
Outline: as §1

OR4N4C (Homo sapiens) = OR4N4C (Homo sapiens) (UniProt A0A096LPK9)
OR4N4C (Homo sapiens), sequence (A0A096LPK9 whole entry): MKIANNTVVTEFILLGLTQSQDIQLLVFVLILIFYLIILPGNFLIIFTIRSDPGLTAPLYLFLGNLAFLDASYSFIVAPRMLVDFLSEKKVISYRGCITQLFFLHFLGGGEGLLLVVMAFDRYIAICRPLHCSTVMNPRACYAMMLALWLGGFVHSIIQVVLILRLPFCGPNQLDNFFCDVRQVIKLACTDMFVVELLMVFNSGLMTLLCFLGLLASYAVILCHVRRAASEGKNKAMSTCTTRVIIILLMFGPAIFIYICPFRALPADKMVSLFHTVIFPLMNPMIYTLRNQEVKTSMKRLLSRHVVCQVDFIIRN
Outline: as §1

OR4Q2 (Homo sapiens) = OR4Q2 (Homo sapiens) (UniProt P0C623)
OR4Q2 (Homo sapiens), sequence (P0C623 as listed by the source): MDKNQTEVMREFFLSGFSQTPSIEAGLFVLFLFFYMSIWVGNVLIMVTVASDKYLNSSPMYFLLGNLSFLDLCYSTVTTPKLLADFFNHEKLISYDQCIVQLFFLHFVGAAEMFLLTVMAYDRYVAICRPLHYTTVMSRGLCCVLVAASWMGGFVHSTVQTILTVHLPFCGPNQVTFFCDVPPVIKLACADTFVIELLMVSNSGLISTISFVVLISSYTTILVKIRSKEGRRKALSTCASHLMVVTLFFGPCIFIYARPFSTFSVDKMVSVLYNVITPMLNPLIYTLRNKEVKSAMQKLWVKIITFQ
Outline: as §1

Measured: odorant receptor agonist call

CC1=NC(C)C(C)S1 (stereo not given)
inactive: OR4N2 | OR4N4 (Homo sapiens) | OR4N5 (Homo sapiens) | OR4P4 (Homo sapiens) | OR4Q3 (Homo sapiens) | OR4Q3 T135A | OR4S1 (Homo sapiens) | OR4S2 (Homo sapiens) | OR4X1 (Homo sapiens) | OR4X2 (Homo sapiens) | OR51A2 (Homo sapiens) | OR51A4 (Homo sapiens) | OR51A7 (Homo sapiens) | OR51B2 (Homo sapiens) | OR51B4 (Homo sapiens) | OR51B5 (Homo sapiens) | OR51B6 (Homo sapiens)

Cc1cccc(C)c1C
inactive: OR51B5 (Homo sapiens)

CC1CCCCCCCCCCCCC(=O)C1 (stereo not given)
inactive: OR4N4 (Homo sapiens) | OR4N4C (Homo sapiens) | OR4N5 (Homo sapiens) | OR4P4 (Homo sapiens) | OR4Q2 (Homo sapiens) | OR4Q3 (Homo sapiens) | OR4S1 (Homo sapiens) | OR4S2 (Homo sapiens) | OR4X1 (Homo sapiens) | OR4X2 (Homo sapiens) | OR51A2 (Homo sapiens) | OR51A4 (Homo sapiens) | OR51A7 (Homo sapiens) | OR51B2 (Homo sapiens) | OR51B4 (Homo sapiens) | OR51B5 (Homo sapiens) | OR51B6 (Homo sapiens)
